Screening results: PubChem, Johns Hopkins Ion Channel Center
This is a sample that favours compounds with a hit; in the whole collection about 3.1% have one here.
KCNQ1 inh: inhibitors of human KCNQ1 potassium channel; P51787; CHO-K1 KCNQ1, FluxOR thallium flux fluorescence; stronger effect = higher value; B-score at 10 µM; 1.3% of 310,000 active;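 active = compounds whose thallium flux B-score, printed positive for inhibition, exceeds three library SD while starting fluorescence stays within three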;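 note: channel opened by potassium depolarization with thallium stimulus after 20 min compound exposure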
Target sequence (P51787 whole entry, looked up): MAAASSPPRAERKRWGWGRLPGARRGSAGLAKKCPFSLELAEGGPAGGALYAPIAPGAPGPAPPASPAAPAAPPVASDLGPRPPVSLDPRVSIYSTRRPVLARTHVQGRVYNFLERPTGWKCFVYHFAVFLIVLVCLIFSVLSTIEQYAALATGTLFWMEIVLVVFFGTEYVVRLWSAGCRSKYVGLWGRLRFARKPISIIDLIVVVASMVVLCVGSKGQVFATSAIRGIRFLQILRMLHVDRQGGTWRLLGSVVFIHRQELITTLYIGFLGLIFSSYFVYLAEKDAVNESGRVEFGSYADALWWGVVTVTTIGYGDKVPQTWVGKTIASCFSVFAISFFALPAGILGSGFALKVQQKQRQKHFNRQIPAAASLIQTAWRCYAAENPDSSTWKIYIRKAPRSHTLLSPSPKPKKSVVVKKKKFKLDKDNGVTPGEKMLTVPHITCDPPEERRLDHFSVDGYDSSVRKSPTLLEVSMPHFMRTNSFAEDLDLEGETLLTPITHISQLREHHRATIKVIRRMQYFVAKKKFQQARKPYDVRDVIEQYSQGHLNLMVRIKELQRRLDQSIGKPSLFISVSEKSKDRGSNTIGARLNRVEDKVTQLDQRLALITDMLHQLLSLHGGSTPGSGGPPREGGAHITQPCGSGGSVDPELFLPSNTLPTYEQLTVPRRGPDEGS
KCNK9 block: human KCNK9 channel inhibition. HEK293 KCNK9, FluxOR thallium flux fluorescence; stronger effect = lower value. B-score at 10 µM. 1.2% of 310,000 active;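 active = ratio B-score over 3 SD below the library mean, with starting fluorescence within 5 SD of its mean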;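 note: negative B-score means less thallium flux so channel inhibition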
hERG protect: hERG (human) protection from proarrhythmic block | 0.51% of 310,000 active | Q12809 | CHO-hERG, FluxOR thallium flux, dofetilide IC70 present | AID 1511 | activation (rescue from dofetilide block), less the hit threshold, % at 10 µM;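 active = activation above the mean of controls blocked by dofetilide plus 5 SD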;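 note: thallium influx through hERG after potassium depolarization seen as dye fluorescence rise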
KCNQ1 pot: potentiates or activates the human KCNQ1 potassium channel; P51787; CHO-K1 KCNQ1, thallium flux FluxOR fluorescence; stronger effect = higher value; B-score at 10 µM; 0.35% of 310,000 active; AID 2648;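 active = fluorescence ratio B-score, a plate-corrected score, at least three library SD, with initial intensity B-score within 5 SD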
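Material: CHO-K1 cells stably expressing KCNQ1. Medium: assay buffer for compound exposure, DMSO matched across wells. Reagent: K+/Tl+ depolarizing stimulus. Compound dosing: single-concentration screen. Times: 37 °C overnight plating, 90-min dark dye load, 20-min compound pretreatment. Technique: FluxOR Tl+ flux fluorescence.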
KCNK3 inh: human KCNK3 channel inhibition, primary screen. O14649. CHO-KCNK3 thallium flux, FluxOR fluorescence; stronger effect = lower value. B-score at 10 µM. 0.84% of 340,000 active;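 active = B-score under library mean minus 4 SD, starting fluorescence ratio at most library mean plus 5 SD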;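 note: more negative B-score means stronger inhibition of thallium flux through KCNK3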
An asterisk follows results filed as active; i = inactive; . = not tested or not shown.

SMILES | KCNQ1 inh | KCNK9 block | hERG protect | KCNQ1 pot | KCNK3 inh
S=C(NNc1ccnc2cc(Cl)ccc12)Nc1ccccc1Cl | 8* | i | -16 | i | i
COc1ccc(/C=N/NC(=O)c2c(-c3ccccc3)noc2C)cc1 | i | i | -7 | i | i
Cc1ccc(S(=O)(=O)CCC(=O)Nc2cccc(S(=O)(=O)N3CCCCCC3)c2)cc1 | . | . | . | . | i
COc1ccc(N=C2S/C(=C\c3ccc(Cl)c([N+](=O)[O-])c3)C(=O)N2CCN(C)C)cc1 | 10* | i | -35 | i | i
COc1ccc(N=Nc2ccc(O)c3ncccc23)cc1 | i | i | -10 | i | i
O=C(COc1ccc2ccccc2c1Br)Nc1cccnc1 | i | i | 23* | i | i
Cc1ccc(S(=O)(=O)NCC(c2ccccc2)N2CCCCC2)cc1 (centres undefined) | i | i | -12 | i | i
COc1ccc(-c2cc(C)no2)cc1S(=O)(=O)N(C)Cc1ccco1 | i | i | -6 | i | i
N#Cc1c(N)nc(SCc2ccncc2)c(C#N)c1-c1cccs1 | i | i | -15 | i | i
CC(=O)C[C@H]1c2cc(C(F)(F)F)ccc2S(=O)(=O)N1c1ccccc1 | i | i | -9 | i | i
COC(=O)c1ccc(NC(=O)c2cc(-c3ccncc3)nc3ccccc23)cc1 | . | . | . | . | i
CCC1Nc2ncnc(N3CCN(c4ccccn4)CC3)c2N(Cc2ccc(Cl)cc2)C1=O (centres undefined) | i | i | -16 | i | i
C[C@H](NC(N)=O)C(=O)Nc1ccc(N2CCOCC2)c(S(=O)(=O)Nc2ccc(Cl)cc2)c1 | . | . | . | . | i
Cc1cc(C)c(C(=O)c2ccc(C(=O)N3CCCCC3)cc2)c(C)c1 | i | i | 14* | i | i
CCN(C[C@H]1N[C@@](Cc2ccccc2)(C(=O)OC)[C@H]2C(=O)N(Cc3ccccc3)C(=O)[C@@H]12)S(=O)(=O)c1ccc(C(C)(C)C)cc1 | . | . | . | . | i
CCc1cccc2c1NC(=O)C21OCCO1 | i | i | -6 | i | i
COc1ccc(N2CCN(C(=O)CN(C3CCCCC3)S(C)(=O)=O)CC2)cc1 | i | i | 32* | i | i
CCOC(=O)CNC(=S)N(Cc1cccs1)C1CCCC1 | i | i | -8 | i | i
N#Cc1cc(C(=O)c2cc(F)ccc2O)cn(-c2nccs2)c1=O | 8* | i | -13 | i | i
C#CCOCCOCCOCCNc1nc(N2CCN(C(=O)C([C@@H](C)CC)n3cc(C(N)Cc4ccc(O)cc4)nn3)CC2)nc(N2CCN(C(=O)[C@H](CCC(=O)O)n3cc(C(N)CC(C)C)nn3)CC2)n1 (some centres undefined) | i | i | -5 | 24* | i
COc1cc(C(=O)NNC(=O)c2ccccc2OCc2c(C)noc2C)cc(OC)c1OC | . | . | . | . | i
COc1ccc(C)cc1NC(=O)CNC(c1ccccc1)c1ccc(C)cc1 (centres undefined) | i | -7.6* | -9 | i | i
COc1cc(NC(=S)N2CCN(CCO)CC2)cc(OC)c1 | i | i | -1 | i | i
CCc1ccc(S(=O)(=O)NC(=S)NC2CCCCC2)cc1 | i | i | 21* | 23* | i
COC(=O)c1ccc(CN2CCN(CCC(C)C)C(CCO)C2)cc1 (centres undefined) | 6* | i | -18 | i | i
SMILES | KCNQ1 inh | KCNK9 block | hERG protect | KCNQ1 pot | KCNK3 inh
Cc1ccc(S(=O)(=O)N/N=C/c2cccc(OC3CSC3)c2)cc1 | i | i | -8 | i | i
COc1ccccc1NC(=O)Cc1noc(CSc2cc(C)c3ccccc3n2)n1 | i | i | -7 | i | -9*
CCN(CC)C(=O)c1sc2nc(-c3cccs3)cc(-c3cccs3)c2c1N | 7* | -9.3* | -15 | i | i
COc1ccc(-c2cc(N)n(S(=O)(=O)c3c(F)c(F)c(F)c(F)c3F)n2)cc1OC | i | i | -36 | 8* | -11*
Cc1ccc(CSCCNC(=O)CN2C(=O)c3ccccc3S2(=O)=O)cc1 | i | i | 4.9* | i | i
CCOc1cccc(-c2c(C(=O)N/N=C(\C)c3ccccn3)nnn2-c2nonc2N)c1 | i | -7* | -14 | i | i
CC(C)CN(C(=O)CSc1nc(N)cc(N)n1)C1CCS(=O)(=O)C1 (centres undefined) | . | . | . | . | i
CCc1ccc(C(=O)CSC2=C(C#N)C(c3ccco3)C(C(C)=O)=C(C)N2)cc1 (centres undefined) | i | -11* | -10 | i | .
O=C(Nc1cccc(F)c1)c1cccc2c1C(=O)N(C1CCCCC1)C2 | i | -11* | -5 | i | i
Cc1ccc(NC2CCCN(C(=O)c3cccnc3)C2)cc1C (centres undefined) | i | i | 1 | i | i
Cc1cc(C)c(NC(=O)COC(=O)COc2ccc3c(C)cc(=O)oc3c2)c(Cl)c1 | . | . | . | . | i
CC1(C)Oc2ccc3ccc(=O)oc3c2/C(=C/N)C1=O | i | i | -1 | i | i
CC(C)c1ccc(NC(=S)Nc2ccc(OC(F)(F)F)cc2)cc1 | 10* | i | -9 | i | i
COc1ccc(OC)c(C2C3CN(C(C)C)CC=C3C(C#N)=C(N)C2(C#N)C#N)c1 (centres undefined) | 6* | i | -13 | i | i
CC1CC2(CCCCC2)Nc2c1ccc1ccccc21 (centres undefined) | i | i | -13 | i | i
CC1(C)CC(C(CC(=O)O)c2ccccc2)CCO1 (centres undefined) | i | i | -4 | i | i
O=[N+]([O-])c1cc(N=Nc2ccc3ccccc3c2)ccc1O | i | i | -5 | i | i
Cc1sc2ncnc(N3CCC(C(=O)Nc4ccc(Cl)c(Cl)c4)CC3)c2c1C | . | . | . | . | -10*
S=c1[nH]cnc2sc(-c3ccccc3)cc12 | i | i | 19* | 132* | i
COc1ccccc1OS(=O)(=O)c1ccc(NC(C)=O)cc1 | i | i | -3 | i | i
Cc1cccc(NC(=O)CSc2nc3ccccc3nc2N2CCCC2)c1 | i | i | -10 | i | i
CCOC(=O)COc1c(C(=O)OC)sc2ncccc12 | i | i | 39* | i | i
CCNc1nc(NCC)n2c(SCC(=O)Nc3ccccc3)nnc2n1 | i | i | 6.5* | i | i
CCSc1nc(=S)cc(C)[nH]1 | i | i | 25* | 24* | i
O=C(OCC(=O)N(Cc1ccccc1)Cc1ccccc1)c1ccccc1O | . | . | . | . | i
CCCn1nc(NS(=O)(=O)c2cccc3nonc23)c2cc3cccc(C)c3nc21 | 8* | i | -9 | i | i
CN(C)c1ccc(NC(=O)CN2CCc3ccccc3C2)cc1 | i | i | -6 | i | i
CCCCSc1nc2sc3c(c2c(=O)[nH]1)CC(C)(CC)OC3 (centres undefined) | i | i | -2 | i | i
CCOC(=O)[C@@H]1[C@H]2COc3ccccc3[C@H]2N2C(=O)N(c3ccc(C)cc3)C(=O)[C@]12C | i | -6.7* | -7 | i | i
